The source of these data is ChEMBL document CHEMBL1909624, “BRN-103, a novel nicotinamide derivative, inhibits VEGF-induced angiogenesis and proliferation in human umbilical vein endothelial cells” (2011).

For assay [1], the system named is HUVEC. Put plainly: Cytotoxicity against human HUVEC. The format is functional.
Assay [2] relates to HUVEC. Put plainly: Antiangiogenic activity in HUVEC assessed as decrease in VEGF-induced cell migration at 50 uM after 24 hrs by transwell migration assay. It is filed as functional, cell-based. To be noted: Homo sapiens.
For assay [3], the target named is T1, Nitric oxide synthase 3 (Homo sapiens) (UniProt P29474).
T1 sequence (whole entry): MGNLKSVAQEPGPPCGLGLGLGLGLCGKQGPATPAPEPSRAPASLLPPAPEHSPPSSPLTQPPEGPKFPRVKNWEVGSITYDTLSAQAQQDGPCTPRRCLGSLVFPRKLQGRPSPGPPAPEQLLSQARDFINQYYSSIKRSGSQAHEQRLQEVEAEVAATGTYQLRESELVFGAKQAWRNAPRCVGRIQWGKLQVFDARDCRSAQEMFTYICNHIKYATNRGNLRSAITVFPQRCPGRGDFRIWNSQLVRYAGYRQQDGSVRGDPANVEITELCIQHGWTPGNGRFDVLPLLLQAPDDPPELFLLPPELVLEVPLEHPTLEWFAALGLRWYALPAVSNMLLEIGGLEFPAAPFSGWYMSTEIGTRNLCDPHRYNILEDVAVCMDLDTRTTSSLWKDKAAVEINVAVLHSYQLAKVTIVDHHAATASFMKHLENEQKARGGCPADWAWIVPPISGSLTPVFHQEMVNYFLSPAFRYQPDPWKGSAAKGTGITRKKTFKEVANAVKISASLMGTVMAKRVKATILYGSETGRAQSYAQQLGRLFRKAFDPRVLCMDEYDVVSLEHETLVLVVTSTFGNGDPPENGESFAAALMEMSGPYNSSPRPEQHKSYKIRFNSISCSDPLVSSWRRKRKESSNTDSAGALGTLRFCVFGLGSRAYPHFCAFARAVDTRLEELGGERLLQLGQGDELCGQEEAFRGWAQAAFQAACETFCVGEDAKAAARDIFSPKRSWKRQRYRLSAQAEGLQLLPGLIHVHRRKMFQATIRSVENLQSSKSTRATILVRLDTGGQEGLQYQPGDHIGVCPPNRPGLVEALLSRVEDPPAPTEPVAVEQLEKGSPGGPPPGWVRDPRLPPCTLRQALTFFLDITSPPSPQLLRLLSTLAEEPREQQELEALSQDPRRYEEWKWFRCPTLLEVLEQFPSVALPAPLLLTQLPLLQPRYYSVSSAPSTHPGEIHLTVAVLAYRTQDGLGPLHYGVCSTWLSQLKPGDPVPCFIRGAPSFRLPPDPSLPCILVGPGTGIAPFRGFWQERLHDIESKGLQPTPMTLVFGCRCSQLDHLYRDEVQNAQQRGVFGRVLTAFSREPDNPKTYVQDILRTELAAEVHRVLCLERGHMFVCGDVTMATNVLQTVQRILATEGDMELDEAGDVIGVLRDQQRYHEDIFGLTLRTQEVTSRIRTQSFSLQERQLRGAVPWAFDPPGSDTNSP
Put plainly: Inhibition of eNOS phosphorylation at […] in VEGF-stimulated HUVEC at 1 uM preincubated for 1 hr before VEGF induction measured after 1 hr by Western blot analysis. Put shortly:
(§1)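 0.1% serum-starved HUVECs were pretreated with compound for 1 h, then given 10 ng/ml VEGF for 5 min (p-ERK), 30 min (p-AKT) or 1 h (p-eNOS). Lysates were Western-blotted with phospho-specific and total AKT, ERK and eNOS antibodies. Bands were quantified as the mean of three experiments with SD; ANOVA with Dunnett's test.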

For assay [4], the system named is HUVEC. Briefly: Antiangiogenic activity in HUVEC assessed as inhibition of VEGF-induced cell proliferation at 1 uM by BrdU incorporation assay. The format is functional, cell-based. Conditions: Homo sapiens. Put shortly:
(§2)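 DNA synthesis was measured by BrdU incorporation in 0.1% serum-starved HUVECs stimulated with VEGF, with or without compound. Incorporated BrdU was detected with an anti-BrdU monoclonal antibody using a commercial ELISA kit. Mean of three experiments with SD; ANOVA with Dunnett's post-hoc test.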
In general terms: Uptake of a labelled nucleoside into DNA is a usual measure of proliferation.

Assay [5] concerns HUVEC. Put plainly: Inhibition of AKT phosphorylation at Ser-473 in VEGF-stimulated HUVEC at 1 uM preincubated for 1 hr before VEGF induction measured after 30 mins by Western blot analysis. It is filed as cell-based. To be noted: Homo sapiens. Put shortly: as §1
The test system of assay [6] is HUVEC. Put plainly: Antiangiogenic activity in HUVEC assessed as decrease in VEGF-induced cell migration at 1 uM after 24 hrs by transwell migration assay. It is filed as functional, cell-based. To be noted: Homo sapiens. In short, it runs like this: (§3)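 HUVECs were seeded in a Boyden chamber on a porous membrane, with test compound in 0.1% EBM in the upper chamber and 10 ng/ml VEGF in the lower. After 24 h, cells that had crossed the pores were counted. Mean of three independent experiments with SD; ANOVA with Dunnett's post-hoc test.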

The subject of assay [7] is HUVEC. Briefly: Inhibition of ERK phosphorylation at Thr202/Tyr204 in VEGF-stimulated HUVEC at 1 uM preincubated for 1 hr before VEGF induction measured after 5 mins by Western blot analysis. The format is cell-based. To be noted: Homo sapiens. In short, it runs like this:
as §1
A general note: A western blot detects proteins with antibodies after separation by electrophoresis.

The subject of assay [8] is Aorta. Briefly: Inhibition of VEGF-induced angiogenesis in C57BL/6 mouse aortic rings assessed as decrease in microvessel sprouting after 7 days. The format is functional, tissue-based.
The target in assay [9] is Vascular endothelial growth factor receptor 2 (Homo sapiens) (UniProt P35968). Briefly: Inhibition of VEGFR2 phosphorylation at tyr-1175 in VEGF-stimulated HUVEC preincubated for 1 hr before VEGF induction measured after 5 mins by Western blot analysis. Put shortly: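 HUVECs were pretreated with compound for 1 h, stimulated with 10 ng/ml VEGF for 5 min, and lysed. Western blot used an anti-phospho-VEGFR2 antibody, with total VEGFR and β-actin as internal controls. Blot representative of three separate experiments.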

In assay [10] the test system is HUVEC. Put plainly: Inhibition of ERK phosphorylation at Thr202/Tyr204 in VEGF-stimulated HUVEC preincubated for 1 hr before VEGF induction measured after 5 mins by Western blot analysis. Conditions: Homo sapiens. The format is cell-based. In short, it runs like this:
as §1

The subject of assay [11] is HUVEC. Briefly: Antiangiogenic activity in HUVEC assessed as decrease in VEGF-induced cell migration after 24 hrs by wound healing assay. To be noted: Homo sapiens.
The target of assay [12] is T1, Nitric oxide synthase 3 (Homo sapiens). Put plainly: Inhibition of eNOS phosphorylation at […] in VEGF-stimulated HUVEC preincubated for 1 hr before VEGF induction measured after 1 hr by Western blot analysis. In short, it runs like this: as §1
The subject of assay [13] is HUVEC. Briefly: Antiangiogenic activity in HUVEC assessed as decrease in VEGF-induced cell migration after 24 hrs by transwell migration assay. It is filed as functional, cell-based. Conditions: Homo sapiens. In short, it runs like this: as §3
In assay [14] the test system is HUVEC. Put plainly: Inhibition of AKT phosphorylation at Ser-473 in VEGF-stimulated HUVEC preincubated for 1 hr before VEGF induction measured after 30 mins by Western blot analysis. To be noted: Homo sapiens. The format is cell-based. Put shortly:
as §1

For assay [15], the system named is HUVEC. Put plainly: Antiangiogenic activity in HUVEC assessed as decrease in VEGF-induced cell migration at 10 uM after 24 hrs by transwell migration assay. The format is functional, cell-based. Conditions: Homo sapiens.
Assay [16] relates to HUVEC. Briefly: Antiangiogenic activity in HUVEC assessed as inhibition of VEGF-induced cell proliferation by BrdU incorporation assay. It is filed as functional, cell-based. Conditions: Homo sapiens. Put shortly: as §2
Assay [17] relates to HUVEC. Put plainly: Antiangiogenic activity in VEGF-stimulated HUVEC assessed as inhibition of capillary tube formation preincubated for 1 hr measured after 6 hrs by photographic analysis. It is filed as functional, cell-based. Conditions: Homo sapiens. In short, it runs like this:
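HUVECs were pretreated with compound for 1 h, then seeded at 4–7 × 10⁴ cells on growth factor-reduced Matrigel in EBM with or without 10 ng/ml VEGF. After 6 h, tubes were photographed at ×100 and counted manually in low-power fields. Mean of three experiments with SD.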

The subject of assay [18] is HUVEC. Put plainly: Antiangiogenic activity in HUVEC assessed as decrease in VEGF-induced cell migration at 25 uM after 24 hrs by transwell migration assay. The format is functional, cell-based. To be noted: Homo sapiens.

Molecules are shown by their SMILES. Activity calls are given as the source filed them. The rule behind the calls is not given here.

Sequence of Vascular endothelial growth factor receptor 2 (Homo sapiens) (P35968 whole entry): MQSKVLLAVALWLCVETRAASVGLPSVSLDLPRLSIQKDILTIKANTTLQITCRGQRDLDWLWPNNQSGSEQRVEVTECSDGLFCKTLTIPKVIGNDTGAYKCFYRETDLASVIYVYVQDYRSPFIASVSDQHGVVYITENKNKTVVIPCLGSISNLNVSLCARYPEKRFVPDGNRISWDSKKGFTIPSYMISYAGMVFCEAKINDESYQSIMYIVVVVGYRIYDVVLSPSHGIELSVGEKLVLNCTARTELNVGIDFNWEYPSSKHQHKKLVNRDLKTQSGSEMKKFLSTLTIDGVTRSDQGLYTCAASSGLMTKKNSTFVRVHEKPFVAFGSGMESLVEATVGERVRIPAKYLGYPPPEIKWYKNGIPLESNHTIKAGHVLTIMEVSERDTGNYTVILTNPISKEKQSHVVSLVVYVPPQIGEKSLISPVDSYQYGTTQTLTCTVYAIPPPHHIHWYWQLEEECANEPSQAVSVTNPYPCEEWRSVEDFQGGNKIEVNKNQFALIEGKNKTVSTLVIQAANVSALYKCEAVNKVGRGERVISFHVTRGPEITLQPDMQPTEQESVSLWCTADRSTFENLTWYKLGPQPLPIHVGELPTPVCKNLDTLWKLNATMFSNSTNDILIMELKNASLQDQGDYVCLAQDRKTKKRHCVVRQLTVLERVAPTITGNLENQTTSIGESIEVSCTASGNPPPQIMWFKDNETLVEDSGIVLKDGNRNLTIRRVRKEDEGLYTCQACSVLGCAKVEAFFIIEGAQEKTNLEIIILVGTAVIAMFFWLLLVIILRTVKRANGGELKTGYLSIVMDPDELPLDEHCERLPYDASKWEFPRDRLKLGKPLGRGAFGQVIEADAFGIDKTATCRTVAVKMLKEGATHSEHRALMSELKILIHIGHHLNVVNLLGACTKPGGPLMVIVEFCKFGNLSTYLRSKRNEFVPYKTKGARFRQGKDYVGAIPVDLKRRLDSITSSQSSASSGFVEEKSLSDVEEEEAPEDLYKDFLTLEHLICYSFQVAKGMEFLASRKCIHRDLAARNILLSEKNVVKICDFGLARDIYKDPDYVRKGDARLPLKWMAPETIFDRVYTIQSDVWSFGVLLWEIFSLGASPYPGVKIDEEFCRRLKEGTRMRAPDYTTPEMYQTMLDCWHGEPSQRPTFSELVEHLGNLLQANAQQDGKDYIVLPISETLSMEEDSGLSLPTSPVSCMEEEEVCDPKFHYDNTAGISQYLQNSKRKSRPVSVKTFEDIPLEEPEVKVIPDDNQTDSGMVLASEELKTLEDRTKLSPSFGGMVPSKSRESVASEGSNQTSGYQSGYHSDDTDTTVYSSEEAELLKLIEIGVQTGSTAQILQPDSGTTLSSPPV

For the compound `COc1ccc(C(=O)N2CCN(c3ncccc3C(=O)Nc3cccc(Cl)c3)CC2)cc1`, the IC90 in [1] is greater than 50 µM. In assay [2], the outcome was Active.

For the compound `CCN(CC)CCNC(=O)c1c(C)[nH]c(/C=C2\C(=O)Nc3ccc(F)cc32)c1C` [SUNITINIB], the inhibition entry in assay [3], in assay [4] and in assay [7] was “Active” in each case. The IC90 in assay [1] was found to be 1 µM. In addition, in assay [5], the inhibition entry was “inactive”. Further, the result in [6] was Active.

The compound `O=C(Nc1cccc(Cl)c1)c1cccnc1NC1CCN(Cc2ccccc2)CC1` came in with a concentration for an effect of 90% (IC90) in assay [1] of 9.42 µM. Besides, the inhibition result in assay [8], in assay [9], in [10], in assay [12], in assay [14] and in [16] was “Dose-dependent effect” throughout. For the same compound, in assay [17], the inhibition result was “Dose-dependent effect”. In addition, the Activity entry in assay [11] and in assay [13] was “Dose-dependent effect” throughout. In addition, the outcome in [15] was Active.

`O=C(Nc1cccc(Cl)c1)c1cccnc1NC1CCN(CO)CC1` had an IC90 in assay [1] of 29.2 µM. In assay [18], the outcome was Active.

The compound `O=C(Nc1cccc(Cl)c1)c1cccnc1N1CCN(C(=O)c2cccc(F)c2)CC1` gave an IC90 in [1] greater than 50 µM. Also, the result in assay [2] was Active.

Take `O=C(Nc1cccc(Cl)c1)c1cccnc1NC[C@@H]1CN(Cc2ccc(F)cc2)C(=O)CO1`: in assay [1], the IC90 is greater than 50 µM. The result in assay [2] was Active.

Broadly, the IC90 is the point of the concentration-response curve where the effect stands at 90%. Low readings indicate an effect from little substance, high ones a need for much substance.
